Results as given in publication PMC6348062 (Journal of medicinal chemistry, 2016).
pIC50: −log10 of the molar value. Each block holds one molecule with its values, some of them ahead of it.

Assays:
[1] = molecular target: T1, LMW-PTP (Homo sapiens, UniProt P24666); format: biochemical; conditions: for IC50: read-out: IC50 against LMW-PTP, weak ligands, values in mM; for mode of inhibition of LMW-PTP: Lineweaver-Burk, pNPP as substrate
T1 sequence (P24666 1-158): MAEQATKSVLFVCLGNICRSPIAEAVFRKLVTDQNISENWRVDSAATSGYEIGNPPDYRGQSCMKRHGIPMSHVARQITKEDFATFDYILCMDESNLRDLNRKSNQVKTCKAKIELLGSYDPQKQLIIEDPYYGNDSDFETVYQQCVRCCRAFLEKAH

[2] = molecular target: T2, PTP1B (Homo sapiens, UniProt P18031); assay: PTP activity assay with pNPP, PTP1B; format: biochemical; conditions: read-out: IC50 for PTP1B; values in mM
T2 sequence (P18031 1-435): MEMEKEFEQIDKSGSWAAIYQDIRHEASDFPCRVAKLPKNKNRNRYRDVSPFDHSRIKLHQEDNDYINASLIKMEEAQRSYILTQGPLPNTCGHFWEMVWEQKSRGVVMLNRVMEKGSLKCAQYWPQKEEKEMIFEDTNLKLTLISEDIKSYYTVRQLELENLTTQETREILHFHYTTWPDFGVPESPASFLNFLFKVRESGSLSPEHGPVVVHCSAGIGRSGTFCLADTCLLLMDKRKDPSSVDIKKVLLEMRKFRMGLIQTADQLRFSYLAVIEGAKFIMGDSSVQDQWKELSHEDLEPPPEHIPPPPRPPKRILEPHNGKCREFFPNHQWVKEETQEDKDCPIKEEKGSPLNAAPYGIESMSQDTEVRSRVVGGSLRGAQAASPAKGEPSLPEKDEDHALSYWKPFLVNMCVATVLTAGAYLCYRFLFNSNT

[3] = molecular target: T3, SHP2 (Homo sapiens, UniProt Q06124); assay: PTP activity assay with pNPP, SHP2; format: biochemical; conditions: read-out: IC50 for SHP2; values in mM
T3 sequence (Q06124 1-593): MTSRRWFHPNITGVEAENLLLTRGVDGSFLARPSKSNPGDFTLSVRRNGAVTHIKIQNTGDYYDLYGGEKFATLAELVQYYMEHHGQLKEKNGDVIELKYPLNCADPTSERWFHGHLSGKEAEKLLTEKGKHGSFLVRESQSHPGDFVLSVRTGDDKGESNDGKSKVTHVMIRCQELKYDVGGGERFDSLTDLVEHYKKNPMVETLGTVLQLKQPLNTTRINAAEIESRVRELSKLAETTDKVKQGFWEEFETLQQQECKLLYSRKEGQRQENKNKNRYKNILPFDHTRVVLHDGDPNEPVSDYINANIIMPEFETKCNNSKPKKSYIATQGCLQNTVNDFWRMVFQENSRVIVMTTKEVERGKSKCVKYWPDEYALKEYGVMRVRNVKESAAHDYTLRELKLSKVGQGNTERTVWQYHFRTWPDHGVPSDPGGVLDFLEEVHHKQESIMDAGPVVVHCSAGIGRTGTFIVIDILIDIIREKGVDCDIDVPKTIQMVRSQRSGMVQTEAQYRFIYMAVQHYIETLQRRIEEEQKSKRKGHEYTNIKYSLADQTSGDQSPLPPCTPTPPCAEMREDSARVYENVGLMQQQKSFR

[4] = molecular target: T4, PTPH1 (Homo sapiens, UniProt P26045); assay: PTP activity assay with pNPP, PTPH1; format: biochemical
T4 sequence (P26045 1-913): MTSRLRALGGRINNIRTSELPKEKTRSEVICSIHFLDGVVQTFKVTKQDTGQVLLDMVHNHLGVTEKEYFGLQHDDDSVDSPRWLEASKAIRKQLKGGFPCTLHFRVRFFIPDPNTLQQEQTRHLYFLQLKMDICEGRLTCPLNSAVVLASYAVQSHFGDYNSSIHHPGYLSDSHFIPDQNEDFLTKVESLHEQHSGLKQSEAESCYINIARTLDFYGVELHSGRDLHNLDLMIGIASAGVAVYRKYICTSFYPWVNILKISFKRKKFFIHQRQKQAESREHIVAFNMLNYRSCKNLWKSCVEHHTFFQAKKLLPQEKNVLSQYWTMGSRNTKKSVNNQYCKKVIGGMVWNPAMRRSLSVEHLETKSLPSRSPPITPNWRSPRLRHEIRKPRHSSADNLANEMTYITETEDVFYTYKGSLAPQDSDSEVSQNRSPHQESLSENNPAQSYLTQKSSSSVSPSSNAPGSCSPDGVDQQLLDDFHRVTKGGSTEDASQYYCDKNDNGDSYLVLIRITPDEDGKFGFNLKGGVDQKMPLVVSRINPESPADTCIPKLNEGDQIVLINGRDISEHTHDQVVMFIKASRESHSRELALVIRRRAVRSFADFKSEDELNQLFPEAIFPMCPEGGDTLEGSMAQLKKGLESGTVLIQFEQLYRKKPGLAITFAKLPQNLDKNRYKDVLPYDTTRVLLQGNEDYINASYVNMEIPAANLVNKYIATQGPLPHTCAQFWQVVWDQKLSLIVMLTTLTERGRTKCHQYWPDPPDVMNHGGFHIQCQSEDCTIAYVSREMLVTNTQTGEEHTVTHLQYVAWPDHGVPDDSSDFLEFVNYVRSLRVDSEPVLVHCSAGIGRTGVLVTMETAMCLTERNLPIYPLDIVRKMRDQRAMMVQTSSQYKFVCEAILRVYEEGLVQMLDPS

[5] = system: panel of 24 phosphatases; assay: Selectivity profiling against panel of 24 phosphatases; format: biochemical; conditions: for inhibitory activity against the phosphatases in the panel: at 200 μM concentration; for preference (selectivity) for LMW-PTP over the panel of other PTPs: over all 24 other phosphatases
[6] = molecular target: T1, LMW-PTP; assay: Screen of SPAA-based focused library at ~10 μM, LMW-PTP; format: biochemical; conditions: compound concentration ~10 μM, crude library wells
[7] = system: insulin induced AKT phosphorylation in HepG2 cells; assay: Insulin induced AKT phosphorylation in HepG2 cells; format: cell-based; conditions: 2 h pretreatment, 50 nM insulin 30 min, compound 33 at 16 μM
Procedure, shortened: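 HepG2 cells grown in DMEM with 10% FBS at 37 °C and 5% CO2. At 60-80% confluence, cells were serum-starved overnight, then given vehicle or test compound for 2 h. They were left unstimulated or stimulated with 50 nM insulin for 30 min, then lysed. Immunoblotting used a 10% polyacrylamide gel with anti-phospho-AKT and anti-AKT antibodies, ECL detection and densitometry. pAKT/AKT ratios were normalized to vehicle.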

SMILES: O=S(=O)(O)CCN1CCOCC1 [MES]
IC50 [1]: > 10 mM

SMILES: NC(=O)C(c1ccccc1)S(=O)(=O)O (centres unmarked) [SPAA, SulfoPhenyl Acetic Amide]
IC50 [2]: > 50 mM | IC50 [1]: 2 mM | IC50 [3]: > 50 mM

SMILES: Cc1c(Br)cc(NC(=O)C(c2ccccc2)S(=O)(=O)O)cc1Br (centres unmarked) [compound 1]
pIC50 [4]: < 3.70

pIC50 [4]: < 3.70
SMILES: O=C(Nc1ccc(OCc2ccccc2)c(Cl)c1)C(c1ccccc1)S(=O)(=O)O (centres unmarked) [compound 2]

SMILES: O=C(Nc1ccc2nc(C(F)(F)F)[nH]c2c1)C(c1ccccc1)S(=O)(=O)O (centres unmarked) [compound 3]
pIC50 [4]: < 3.70 | inhibitory activity against the phosphatases in the panel [5]: no inhibitory activity | preference (selectivity) for LMW-PTP over the panel of other PTPs [5]: greater than 35 fold

pIC50 [4]: < 4.00
SMILES: O=C(Nc1ccc(-n2ccnc2)cc1)C(c1ccccc1)S(=O)(=O)O (centres unmarked) [compound 4]

pIC50 [4]: < 3.70
SMILES: O=C(Nc1ccc(N2CCOCC2)cc1)C(c1ccccc1)S(=O)(=O)O (centres unmarked) [compound 5]
inhibitory activity against the phosphatases in the panel [5]: no inhibitory activity

pIC50 [4]: < 3.70
SMILES: O=C(Nc1cnc2ccccc2c1)C(c1ccccc1)S(=O)(=O)O (centres unmarked) [compound 6]
inhibitory activity against the phosphatases in the panel [5]: no inhibitory activity

SMILES: O=C(Nc1nc2ccccc2s1)C(c1ccccc1)S(=O)(=O)O (centres unmarked) [compound 7]
pIC50 [4]: < 3.70 | mode of inhibition of LMW-PTP [1]: competitive

pIC50 [4]: < 3.70
SMILES: O=C(Nc1cc(C(F)(F)F)cc(C(F)(F)F)c1)C(c1ccccc1)S(=O)(=O)O (centres unmarked) [compound 8]

SMILES: O=C(Nc1ccccc1)C(c1ccccc1)S(=O)(=O)O (centres unmarked) [compound 9]
inhibitory activity toward LMW-PTP (in words) [1]: significantly reduced activities | fold decrease in inhibitory activity versus compound 7 ([1]; relative to compound 7): > 15 fold

SMILES: O=C(Nc1nccs1)C(c1ccccc1)S(=O)(=O)O (centres unmarked) [compound 10]
inhibitory activity toward LMW-PTP (in words) [1]: significantly reduced activities

SMILES: CCCNC(=O)C(c1ccccc1)S(=O)(=O)O (centres unmarked) [compound 11]
inhibitory activity toward LMW-PTP (in words) [1]: inactive | inhibition against LMW-PTP in library screen [6]: inactive

SMILES: O=C(Nc1nc2ccc([N+](=O)[O-])cc2s1)C(c1ccccc1)S(=O)(=O)O (centres unmarked) [compound 28]
pIC50 [4]: < 4.00 | fold more active than compound 7 against LMW-PTP [1]: 3.5 fold | mode of inhibition of LMW-PTP [1]: competitive | preference (selectivity) for LMW-PTP over the panel of other PTPs [5]: over 50 fold

SMILES: CCOC(=O)c1ccc2nc(NC(=O)C(c3ccccc3)S(=O)(=O)O)sc2c1 (centres unmarked) [compound 32]
fold more active than compound 7 against LMW-PTP [1]: 2.5 fold

SMILES: O=C(Cc1ccccc1)Nc1nc2ccc([N+](=O)[O-])cc2s1 [compound 33]
inhibitory activity toward LMW-PTP (in words) [1]: completely abolishes | effect on insulin induced AKT phosphorylation (in words) [7]: no effect
